Source: PubChem BioAssay (Johns Hopkins Ion Channel Center)
Shown are actives, neighbours in structure and some others; about 3.5% of the full set was active somewhere.
MrgX1 agonist: activates human MrgX1 receptor signaling; B-score at 10 µM; Q96LB2; MrgX1-HEK293 cells, Fluo-4 calcium fluorescence, agonist mode; hits give high values; 310,000 compounds, 0.44% hits;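 active = calcium response B-score plate-corrected fluorescence ratio at least 3 library SD, with starting fluorescence B-score inside 5 SD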
Target sequence (Q96LB2 whole entry, looked up): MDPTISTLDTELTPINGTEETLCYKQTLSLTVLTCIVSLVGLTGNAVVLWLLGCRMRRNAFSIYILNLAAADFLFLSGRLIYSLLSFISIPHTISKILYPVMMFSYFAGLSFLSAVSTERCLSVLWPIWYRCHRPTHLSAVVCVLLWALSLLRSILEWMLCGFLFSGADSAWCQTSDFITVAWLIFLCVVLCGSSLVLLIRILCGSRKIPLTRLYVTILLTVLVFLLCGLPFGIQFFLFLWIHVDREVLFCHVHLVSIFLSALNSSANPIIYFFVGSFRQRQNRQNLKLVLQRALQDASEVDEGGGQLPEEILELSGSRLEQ
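Material: MrgX1-expressing HEK293 cells; input: 15,000 cells per well; doses: test compound given as first of three sequential additions; schedule: overnight plating before 1 h dye loading; technique: Fluo-4 NW calcium-flux fluorescence, kinetic read; evaluation: baseline-normalised fluorescence change ratio, B-scored; control set: plate-wise positive and negative controls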
MrgX1 antagonist: antagonists of human MrgX1 receptor | Q96LB2 | MRGX1-HEK293 calcium flux, Fluo-4, BAM8-22 antagonism; hits give low values | B-score at 10 µM | 310,000 compounds, 1.3% hits;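 active = calcium-response B-score plate-corrected more than 3 library SD below zero, starting fluorescence within 5 deviations, no agonist response on first addition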;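 note: peak minus trough fluorescence over baseline after final BAM8-22 challenge near maximal dose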
RGS4 block: inhibitors of human RGS4 | P49798 | HEK293 M3R/RGS4 inducible, Fluo-4 calcium flux; hits give high values; triggered by carbachol at its EC20 | B-score at 10 µM | 310,000 compounds, 0.45% hits;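 active = B-score, a plate-corrected calcium signal, over three deviations above library mean, with baseline fluorescence within five deviations of library mean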;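 note: RGS4 expression induced by doxycycline in cells with stable M3 receptor; B-score is computed from the integrated fluorescence ratio over baseline after carbachol; higher B-score means a larger calcium signal and so more RGS4 inhibition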
Target sequence (P49798 whole entry, looked up): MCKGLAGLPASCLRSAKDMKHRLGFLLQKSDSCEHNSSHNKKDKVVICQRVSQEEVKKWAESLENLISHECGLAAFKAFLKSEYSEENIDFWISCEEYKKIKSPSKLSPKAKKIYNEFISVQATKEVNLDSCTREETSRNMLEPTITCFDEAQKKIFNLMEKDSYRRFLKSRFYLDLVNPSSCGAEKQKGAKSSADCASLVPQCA
RGS4 pot: potentiators or activators of RGS4; AID 463111; HEK293 M3R/inducible RGS4, carbachol calcium flux Fluo4; hits give low values; 310,000 compounds, 0.92% hits; B-score at 10 µM;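 active = B-score of the integrated calcium signal more than 4 SD below the library mean, with starting fluorescence not abnormally high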;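 note: negative B-score means reduced calcium response which marks RGS4 activation or potentiation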
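System – HEK293 FlpIn-TREx cells, stable M3R, doxycycline-inducible RGS4 · Reagent – ECmax carbachol challenge · Times – compound preincubation 20 min at room temperature before agonist · Technique – Fluo4 fluorescence kinetic imaging of calcium · Measure – B score of integrated Fluo4 ratio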
MrgX1 allo act: human MrgX1 positive allosteric modulation, primary screen; Q96LB2; MrgX1-HEK293, Fluo-4 calcium flux, FDSS; hits give high values; B-score at 10 µM; 310,000 compounds, 0.63% hits;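 active = plate-corrected calcium response at least 3 library SD above typical, normal starting fluorescence, not activating the receptor alone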;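 note: compound read alongside a low EC10 to EC30 dose of BAM8-22 agonist; peak minus trough fluorescence over baseline measured at the second addition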
Of the large screens only hits and unclear results are named; the others gave an inactive call.

CCOc1ccc(N)c(SSc2cc(OCC)ccc2N)c1	MrgX1 agonist 29
Cc1nc2cc(NC(=O)c3ccc(S(=O)(=O)N(C)c4ccccc4)cc3)ccc2o1	none
CCCS(=O)(=O)c1c(S(=O)(=O)CCC)c2cnccn2c1C(=O)c1ccc(OC)cc1	MrgX1 allo act 13
COc1ccc(/C=N/NC(=O)c2cc3c(ccc4ccccc43)o2)c(OC)c1	RGS4 pot -8 (no result: MrgX1 agonist, MrgX1 antagonist, MrgX1 allo act)
CC(C)CC(=O)NC(NC(=S)Nc1sc2c(c1C#N)CCCC2)C(Cl)(Cl)Cl (configuration not stated)	MrgX1 antagonist -4.5
COc1ccc(C2c3ccc(O)cc3Oc3ncn4nc(-c5ccncc5)nc4c32)cc1OC (configuration not stated)	none
Cc1ccc(Sc2nnc(-c3ccccc3)cc2C#N)cc1	none
O=c1[nH][nH]c(C(F)(F)F)c1C=NCc1cccs1	none
CC(C)CSC1=NSC2=NC(=O)/C(=C\c3ccccc3)C(=N)N12	MrgX1 agonist 27
COc1cc(NC(=O)Cn2c([N+](=O)[O-])cnc2C)c(OC)cc1Cl	none
O=C(C1CCN(c2nnc(-n3cccc3)s2)CC1)N1CCN(Cc2ccc3c(c2)OCO3)CC1	none
CCN(CC)S(=O)(=O)c1cccc(C(=O)/C=C2/N(C)c3ccccc3C2(C)C)c1	RGS4 pot -7
COc1ccc(OC)c2sc(N(CCCN(C)C)C(=O)c3ccc(S(=O)(=O)N4CCc5ccccc5C4)cc3)nc12	MrgX1 antagonist -6.1, RGS4 pot -10
CCOc1ccc(NCc2cccn2-c2nnc(N3CCC(C(=O)NCCCN4CCCCC4)CC3)s2)cc1	RGS4 pot -9.01
COc1cccc(/C=C/C(=O)NNC(=O)c2cc(C)oc2C)c1	none
O=C(Cc1cccs1)NNC(=S)NC(=O)c1ccccc1	MrgX1 agonist 42.9
CC1(C)CC(c2nc(-c3ccc(Cl)cc3)cs2)CCS1 (configuration not stated)	MrgX1 allo act 8.7
CCN(c1cccc(C)c1)S(=O)(=O)c1c(C)[nH]c(C)c1C(=O)N1CCCCC1	none
CCN(C(=O)COC(=O)c1ccc(Cl)c(N)c1)C1CCS(=O)(=O)C1 (configuration not stated)	none
COc1ccc(CCNC(=O)C2CCC(=O)N(CC3CCCCC3)C2)cc1 (configuration not stated)	RGS4 pot -7.1 (no result: MrgX1 agonist, MrgX1 antagonist, MrgX1 allo act)
O=c1sc(Nc2ccccc2)nc2ccccc12	none
O=C(CNC(=O)c1ccc(Cl)c([N+](=O)[O-])c1)OC1CCCCC1=O (configuration not stated)	none
COc1cccc(CC(=O)OCC(=O)NC(=O)c2ccc(OC(F)F)cc2)c1	none
C1=CN2CCC1C(c1ccccc1)C2 (configuration not stated)	RGS4 pot -7.3
O=C(N/N=C/c1ccc(O)c(O)c1)NC12CC3CC(CC(C3)C1)C2	RGS4 block 5.1
Nc1ccc2nc(-c3ccccc3)sc2c1	none
Cc1cccc(CSC(Nc2ccc(F)cc2)=C(C#N)C#N)c1	MrgX1 antagonist -6.59
CC(=O)c1cccc(Nc2nc(-c3sc(N)nc3C)cs2)c1	RGS4 pot -7.2
CCn1c(SCc2cccc(C(F)(F)F)c2)nnc1-c1ccco1	MrgX1 antagonist -6.4
CCCOc1ccc(N)cc1N	MrgX1 antagonist -6.7
O=C(/C=C/c1ccc(Br)cc1)c1ccco1	none
CN(C)C1=NC[C@H](Cc2ccccc2)N1CC1CCC(C(C)(C)C)CC1 (some centres not stated)	MrgX1 antagonist -6.2
O=C1Nc2ccccc2/C1=C/c1ccccc1Cl	none
O=C(O)CCC(=O)NNC(=O)COc1cccc(Cl)c1	none
CC1CCCCN1C(=O)c1c([N+](=O)[O-])cnn1C (configuration not stated)	MrgX1 antagonist -9.2
CN(C)c1ccc(/C=N/NC(N)=S)cc1[N+](=O)[O-]	none
CC1(C)Cc2c(sc3c2c(=N)n(Cc2ccco2)c(=O)n3Cc2ccc(F)cc2)CO1	MrgX1 antagonist -4.56 (no result: RGS4 block, RGS4 pot)
Cc1ccc(C2C(N)C(=O)N2c2ccc(C)cc2)cc1 (configuration not stated)	none
COc1cccc(OC)c1C(=O)Nc1ccncc1	none
O=C1/C(=C/c2ccccn2)COc2ccccc21	MrgX1 allo act 6.67
C=CC[N+]1(CC#CCOC(c2ccccc2)c2ccccc2)CCOCC1	none
O=S(=O)(Nc1nnc(C(F)(F)F)s1)c1ccc(Cl)cc1	none
CS(=O)(=O)c1nc(-c2ccco2)cc(C(F)(F)F)n1	RGS4 pot -7.03
CC(C)(C)c1cc(C2=CSC3=NCCN23)cc(C(C)(C)C)c1O	RGS4 pot -8.1
COc1ccc(S(=O)(=O)/N=C2/NC(=O)/C(=C/c3ccco3)S2)cc1	MrgX1 allo act 7.5
COCCn1c(SCC(=O)Nc2ccc(OC)c(S(N)(=O)=O)c2)nc2ccccc2c1=O	none
C[N+]1(CC(=O)OCCCc2ccccc2)CCCCC1	none
Cc1ccc(C(=O)Nc2ccccc2[N+](=O)[O-])cc1S(=O)(=O)N1CCOCC1	MrgX1 allo act 8
O=C1ON=C(c2ccccc2)/C1=C\c1ccco1	none
